Assay results collected from several papers.
Lines come from different studies, so protocols differ.
Cell line: A498
Read-out: cell growth or viability

| Compound | method | concentration | time | quantity | result |
| --- | --- | --- | --- | --- | --- |
| Cc1cc(C)n(C(=S)[S][Au][PH](CCCCCC[PH]([Au][S]C(=S)n2nc(C)cc2C)(c2ccccc2)c2ccccc2)(c2ccccc2)c2ccccc2)n1 |  |  |  | GI50 | 384 nM |
| COc1cc(-c2ccc(-c3ccc(C(=N)N)nc3)s2)cc(OC)c1OC |  |  |  | GI50 | 4910 nM |
| COc1ccc(C(=O)/C=C/c2ccc3ccccc3c2)cc1S(N)(=O)=O | SRB |  | 48 h | GI50 | 14500 nM |
| COc1cc(Nc2nccc(-c3cnn4nc(OC)ccc34)n2)cc(C(F)(F)F)c1 | ATP luminescence |  |  | IC50 | 430 nM |
| COc1ccc(C(=O)/C=C/c2cccc3ccccc23)cc1S(N)(=O)=O | SRB | 10 µM |  | inhibition | -7% |
| CC(C)C[C@H](NC(=O)[C@H](Cc1ccccc1)NC(=O)c1cnccn1)B(O)O | ATP luminescence |  |  | IC50 | 7.7 nM |
| S=C([S][Au-][P+](CCCCCC[P+]([Au-][S]C(=S)n1cccn1)(c1ccccc1)c1ccccc1)(c1ccccc1)c1ccccc1)n1cccn1 |  |  |  | GI50 | 1010 nM |
| COc1cccc(Oc2ccccc2NC(=O)CNC(=O)c2cccc3ccccc23)c1 | SRB |  | 48 h | GI50 | 115 nM |
| CCC(=O)Nc1cc(Nc2cc(NC3CC3)n3ncc(C#N)c3n2)ccc1C | ATP luminescence |  | 72 h | IC50 | 1800 nM |
